Measured values gathered from unrelated publications.
Compare with care: the assays were run in different laboratories.
Target: NUAK family SNF1-like kinase 1 (NUAK1, Homo sapiens, UniProt O60285)
Residues used in one study (O60285 1-661): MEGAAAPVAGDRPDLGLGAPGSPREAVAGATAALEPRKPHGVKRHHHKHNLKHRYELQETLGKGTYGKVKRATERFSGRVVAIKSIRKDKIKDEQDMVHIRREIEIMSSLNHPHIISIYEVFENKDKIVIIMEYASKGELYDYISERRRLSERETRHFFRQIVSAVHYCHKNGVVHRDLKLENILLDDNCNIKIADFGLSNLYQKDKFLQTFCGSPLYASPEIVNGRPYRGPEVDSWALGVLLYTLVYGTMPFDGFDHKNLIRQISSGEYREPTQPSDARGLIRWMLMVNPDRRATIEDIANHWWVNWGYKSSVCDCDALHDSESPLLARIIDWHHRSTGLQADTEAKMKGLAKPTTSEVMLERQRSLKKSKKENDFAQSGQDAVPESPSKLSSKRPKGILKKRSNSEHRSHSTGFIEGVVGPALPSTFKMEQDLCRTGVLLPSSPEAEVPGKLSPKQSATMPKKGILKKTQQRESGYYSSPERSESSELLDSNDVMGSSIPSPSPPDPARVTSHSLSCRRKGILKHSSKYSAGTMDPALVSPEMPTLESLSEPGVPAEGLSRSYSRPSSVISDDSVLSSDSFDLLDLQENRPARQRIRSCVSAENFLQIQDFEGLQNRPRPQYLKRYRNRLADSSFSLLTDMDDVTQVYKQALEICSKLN

| SMILES | assay | conditions | measurement | value |
| --- | --- | --- | --- | --- |
| Nc1ncc(-c2nc(N3CCOCC3)nc(N3CCOCC3)n2)c(C(F)F)n1 | binding, competition with immobilised ligand | 10 µM | remaining binding | 94% |
| Cn1cc(-c2cc(F)cc(N3CCn4c(cc5c4CCCC5)C3=O)c2CO)cc(Nc2ccc(N3CCN(C4COC4)CC3)cn2)c1=O | enzyme activity, inhibitor | 0.1 µM | inhibition | 17% |
| CC(C)(C)c1cc(C=C(C#N)C#N)cc(Br)c1O | enzyme activity, inhibitor | 0.5 µM | remaining activity | 95.4% |
| Cn1cc(-c2cccc(N3CCc4c(sc5c4CC(C)(C)C5)C3=O)c2CO)cc(Nc2ccncn2)c1=O | enzyme activity, inhibitor | 1 µM | inhibition | 14% |
| Cn1cncc1[C@](O)(COc1ccc(C#N)cc1-c1ccc(OC(F)(F)F)cc1)c1ccc(C#N)cc1 | cell-free assay, competition with immobilised ligand | 1 µM | remaining binding | 81% |
| C#Cc1n[nH]c2c(-c3cn([C@@H](C)c4ccccn4)c(=O)[nH]c3=O)cc(F)cc12 | enzyme activity, inhibitor | 0.1 µM | inhibition | 3.3% |
| O=c1[nH]c2ccccc2n1C1CCN(Cc2ccc(-c3[nH]c4cc5ncnc5cc4nc3-c3ccccc3)cc2)CC1 | cell-free assay | 0.5 µM | remaining signal | 103% |
| N#CC1(c2ccccn2)CCN(Cc2cc(C(=O)O)c(=O)n3ccccc23)CC1 | cell-free assay, competition with immobilised ligand | 1 µM | remaining binding | 98% |
| C#Cc1n[nH]c2c(-c3cn([C@@H](C)c4ccccc4)c(=O)[nH]c3=O)cc(F)cc12 | enzyme activity, inhibitor | 0.1 µM | inhibition | 0.4% |
| COc1ncccc1-c1cnn2ccc(N3CCN(C(=O)OC(C)C)CC3)nc12 | binding, competition with immobilised ligand | 1 µM | remaining binding | 65% |
| Cc1nn(C)cc1-c1nc2c(N3CCN(Cc4ccc(Cl)cc4)CC3)c(Cl)cnc2[nH]1 | binding, competition with immobilised ligand | 1 µM | remaining binding | 9.6% |
